16 molecules from ChEMBL document CHEMBL3596194, “Design, synthesis and biological evaluation of bivalent benzoxazolone and benzothiazolone ligands as potential anti-inflammatory/analgesic agents” (Bioorg Med Chem, 2015) can be followed below.

SMILES strings stand for the structures. Activity calls are given as the source filed them. No cut-off for these calls is given here.

In one data set the test system is SK-OV-3. Nature of the data set: Cytotoxicity against human SKOV3 cells up to 25 ug/ml after 48 hrs by neutral red assay relative to control. The format is cell-based. Conditions: sk-ov-3, 48 h. The essentials:
(§1)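 Cells grown in RPMI-1640 with 10% bovine calf serum and amikacin at 37 °C, 5% CO2. Seeded at 25,000 cells/well and grown 24 h, then exposed 48 h to samples diluted in serum-free medium. Viability by Neutral Red; % decrease vs vehicle; IC50 from dose curves. Triplicate runs, mean reported; doxorubicin as positive control.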

Data set [1] can be described thus: Cytotoxicity against pig LLC-PK11 cells up to 25 ug/ml after 48 hrs by neutral red assay relative to control. In kind it is cell-based, Sus scrofa. Conditions: llc-pk11, 48 h. Summed up: as §1
The next data set concerns SW1353. Nature of the data set: Antiinflammatory activity in human SW1353 cells assessed as inhibition of PMA-induced NF-kappaB activity up to 25 ug/ml incubated for 30 mins prior to PMA challenge measured after 8 hrs by luciferase reporter gene assay. The format is cell-based. The essentials: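 SW1353 chondrosarcoma cells grown in DMEM/F12 with 10% FBS at 37 °C, 5% CO2. Cells electroporated with an NF-κB luciferase plasmid (50 μg/mL, 160 V, one 70-ms pulse) and plated at 1.25 × 10⁵ cells/well. After 24 h, compound was added 30 min before PMA (70 ng/mL), then 8 h incubation. Luciferase read-out as % inhibition vs vehicle; IC50 from dose curves. Sp-1 served as a counter-screen.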
On the technique in general: Reporter assays use an easily measured gene product as a stand-in for the process of interest.

A further data set deals with Vero. Nature of the data set: Cytotoxicity against African green monkey Vero cells up to 25 ug/ml after 48 hrs by neutral red assay relative to control. The format is cell-based. Conditions: chlorocebus sabaeus. The essentials: as §1
The subject of data set [2] is BT-549. Description: Cytotoxicity against human BT549 cells up to 25 ug/ml after 48 hrs by neutral red assay relative to control. In kind it is cell-based. Particulars: bt-549, 48 h. Summed up: as §1
Data set [3] concerns SK-MEL. Description: Cytotoxicity against human SK-MEL cells up to 25 ug/ml after 48 hrs by neutral red assay relative to control. In kind it is cell-based. The essentials:
as §1

The subject of another data set is KB. Nature of the data set: Cytotoxicity against human KB cells up to 25 ug/ml after 48 hrs by neutral red assay relative to control. In kind it is cell-based. The essentials: as §1
The nature of data set [4]: Antiinflammatory activity in human SW1353 cells assessed as inhibition of PMA-induced NF-kappaB activity incubated for 30 mins prior to PMA challenge measured after 8 hrs by luciferase reporter gene assay. The format is cell-based. The essentials:
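SW1353 cells in DMEM/F12 with 10% FBS, electroporated with NF-κB luciferase plasmid (160 V, one 70-ms pulse), plated at 1.25 × 10⁵ cells/well. After 24 h, graded compound concentrations added 30 min before PMA 70 ng/mL, then 8 h incubation. Luciferase read-out, % inhibition versus vehicle, IC50 from dose curves. Sp-1 reporter served as nonspecific control.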

In data set [5] the test system is BT-549. Nature of the data set: Cytotoxicity against human BT549 cells after 48 hrs by neutral red assay relative to control. In kind it is cell-based. Conditions: BT-549, 48 h. The essentials:
(§2)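 Cells grown in RPMI-1640 with 10% bovine calf serum and amikacin at 37°C, 5% CO₂. Seeded 25,000 cells/well, grown 24 h, then exposed to compounds diluted in serum-free medium for 48 h. Viability by Neutral Red uptake, % decrease versus vehicle control. IC50 from dose curves, triplicate means. Doxorubicin positive control.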

Data set [6] deals with SK-MEL. Nature of the data set: Cytotoxicity against human SK-MEL cells after 48 hrs by neutral red assay relative to control. In kind it is cell-based. Summed up: as §2
For data set [7], the target named is T1, Nitric oxide synthase, inducible (Mus musculus) (UniProt P29477).
T1 sequence (whole entry): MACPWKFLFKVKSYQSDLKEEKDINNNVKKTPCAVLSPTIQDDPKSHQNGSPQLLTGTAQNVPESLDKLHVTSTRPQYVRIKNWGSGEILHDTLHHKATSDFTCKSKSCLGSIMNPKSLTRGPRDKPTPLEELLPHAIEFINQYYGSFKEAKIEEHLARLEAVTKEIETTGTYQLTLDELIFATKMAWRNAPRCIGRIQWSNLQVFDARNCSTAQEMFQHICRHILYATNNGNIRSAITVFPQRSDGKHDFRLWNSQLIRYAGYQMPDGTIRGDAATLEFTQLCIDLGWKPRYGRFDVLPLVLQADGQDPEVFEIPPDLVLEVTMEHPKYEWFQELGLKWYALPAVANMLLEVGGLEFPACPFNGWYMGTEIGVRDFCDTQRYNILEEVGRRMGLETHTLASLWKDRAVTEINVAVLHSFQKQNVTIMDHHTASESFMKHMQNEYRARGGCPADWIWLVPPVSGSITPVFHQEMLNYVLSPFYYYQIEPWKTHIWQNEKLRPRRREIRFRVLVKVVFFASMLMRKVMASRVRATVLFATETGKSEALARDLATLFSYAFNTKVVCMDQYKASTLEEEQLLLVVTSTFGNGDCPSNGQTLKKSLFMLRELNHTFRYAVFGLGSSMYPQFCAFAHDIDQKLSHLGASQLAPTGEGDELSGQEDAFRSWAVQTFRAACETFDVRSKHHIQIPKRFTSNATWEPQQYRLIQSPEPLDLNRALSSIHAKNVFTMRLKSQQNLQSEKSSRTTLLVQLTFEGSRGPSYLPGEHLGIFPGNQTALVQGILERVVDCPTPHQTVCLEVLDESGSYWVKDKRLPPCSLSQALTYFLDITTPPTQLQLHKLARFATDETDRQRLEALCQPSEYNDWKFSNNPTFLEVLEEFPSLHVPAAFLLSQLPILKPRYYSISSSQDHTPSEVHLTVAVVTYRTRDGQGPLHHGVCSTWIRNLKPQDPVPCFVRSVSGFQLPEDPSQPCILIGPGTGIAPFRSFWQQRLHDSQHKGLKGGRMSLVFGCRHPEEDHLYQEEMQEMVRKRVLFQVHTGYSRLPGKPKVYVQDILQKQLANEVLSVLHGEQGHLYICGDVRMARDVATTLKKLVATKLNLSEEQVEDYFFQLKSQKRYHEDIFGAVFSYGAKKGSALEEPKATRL
Description: Antiinflammatory activity in mouse RAW264.7 cells assessed as inhibition of LPS-induced iNOS activity up to 25 ug/ml incubated for 30 mins prior to LPS challenge measured after 24 hrs by Griess assay. In kind it is cell-based. The essentials: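 RAW264.7 macrophages seeded at 50,000 cells/well and grown 24 h to ≥75% confluency. Compounds in serum-free medium added 30 min before LPS (5 μg/mL), then 24 h incubation. Nitrite in the supernatant measured with Griess reagent.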

Consider `O=c1oc2ccccc2n1CCCCCN1CCN(CCCn2c(=O)oc3ccccc32)CC1`, for which the Activity entry (in the data set with SK-OV-3; in data set [1]; in the data set on Vero; in the data set on BT-549 [2]; with SK-MEL [3]; with KB) was “Non-toxic” throughout. The inhibition result in the data set with SW1353 is “inactive”.

Take `O=c1oc2ccccc2n1CCCCCCN1CCN(CCn2c(=O)oc3ccccc32)CC1`: the Activity entry (in the data set on SK-OV-3; in data set [1]; in the data set on Vero; in the data set on BT-549 [2]; in the data set with SK-MEL [3]; with KB) was “Non-toxic” throughout. Besides, the IC50 (in general, the midpoint of a concentration-inhibition curve) in data set [4] is 3.07 µM.

On to `O=c1sc2ccccc2n1CCCCCN1CCN(CCCCn2c(=O)sc3ccccc32)CC1`, for which the Activity entry (in the data set on SK-OV-3; in [1]; with Vero; in the data set with KB) was “Non-toxic” throughout. For the same molecule, the IC50 with BT-549 [5] is 22.1 µM; in the data set on SK-MEL [6] it was 17.5 µM; in data set [4] it was 1.18 µM.

For `O=c1oc2ccccc2n1CCCCN1CCN(CCCn2c(=O)oc3ccccc32)CC1`, the Activity result (in the data set with SK-OV-3; in data set [1]; with Vero; in the data set on BT-549 [2]; with SK-MEL [3]; in the data set on KB) was “Non-toxic” throughout. For the same molecule, the inhibition entry (in the data set on SW1353; in [7]) was “inactive” in each case.

With `O=c1sc2ccccc2n1CCCCCCN1CCN(CCCn2c(=O)sc3ccccc32)CC1`, the Activity entry (in the data set on SK-OV-3; in data set [1]; with Vero; in the data set with KB) was “Non-toxic” in each case. For the same molecule, the IC50 turned out to be 25 µM in the data set with BT-549 [5], 12 µM in the data set with SK-MEL [6] and 2.4 µM in data set [4].

For the molecule `O=c1sc2ccccc2n1CCCCN1CCN(CCCCn2c(=O)sc3ccccc32)CC1`, the Activity result (in the data set on SK-OV-3; in data set [1]; in the data set on Vero; in the data set on BT-549 [2]; with SK-MEL [3]; in the data set with KB) was “Non-toxic” each time. In addition, the inhibition result in [7] is “inactive”. Moreover, the IC50 in [4] stood at 2.28 µM.

Regarding `O=c1sc2ccccc2n1CCCCN1CCN(CCn2c(=O)sc3ccccc32)CC1`, the Activity entry (in the data set with SK-OV-3; in [1]; with Vero; with BT-549 [2]; in the data set on SK-MEL [3]; with KB) was “Non-toxic” throughout. In addition, the inhibition result (in the data set with SW1353; in [7]) was “inactive” throughout.

In the case of `O=c1oc2ccccc2n1CCCCCCN1CCN(CCCn2c(=O)oc3ccccc32)CC1`, the Activity result (in the data set on SK-OV-3; in [1]; in the data set on Vero; with BT-549 [2]; with SK-MEL [3]; in the data set on KB) was “Non-toxic” in each case. Moreover, in the data set with SW1353, the inhibition entry is “inactive”.

`O=c1oc2ccccc2n1CCCCCCN1CCN(CCCCCCn2c(=O)oc3ccccc32)CC1`: the Activity result (in the data set on SK-OV-3; in data set [1]; with Vero; with KB) was “Non-toxic” each time. Further, the IC50 with BT-549 [5] was 18.5 µM; in the data set with SK-MEL [6] it was 21.3 µM. In addition, in the data set on SW1353, the inhibition entry is “inactive”.

Regarding `O=c1oc2ccccc2n1CCCN1CCN(CCCn2c(=O)oc3ccccc32)CC1`, the Activity result (in the data set on SK-OV-3; in data set [1]; with Vero; with BT-549 [2]; with SK-MEL [3]; in the data set on KB) was “Non-toxic” throughout. Further, in data set [7], the inhibition result is “inactive”. Moreover, the IC50 in data set [4] came out at 4.91 µM.

For the molecule `O=c1sc2ccccc2n1CCCCCN1CCN(CCCn2c(=O)sc3ccccc32)CC1`, the Activity result (in the data set with SK-OV-3; in [1]; in the data set with Vero; with KB) was “Non-toxic” in each case. In addition, the IC50 amounted to 14 µM with BT-549 [5], 16.8 µM with SK-MEL [6] and 1.46 µM in [4].

For the molecule `C=C1C(=O)O[C@@H]2[C@H]3O[C@]3(C)CC/C=C(\C)CC[C@@H]12`, the IC50 in data set [4] worked out at 2.57 µM.

As for `O=c1oc2ccccc2n1CCCCCCN1CCN(CCCCn2c(=O)oc3ccccc32)CC1`, the Activity result (with SK-OV-3; in [1]; in the data set on Vero; in the data set on BT-549 [2]; in the data set with SK-MEL [3]; in the data set with KB) was “Non-toxic” in each case. Moreover, the IC50 in data set [4] amounted to 1.24 µM.

As for `O=c1oc2ccccc2n1CCCCCN1CCN(CCn2c(=O)oc3ccccc32)CC1`, the Activity result (in the data set on SK-OV-3; in data set [1]; with Vero; with BT-549 [2]; in the data set with SK-MEL [3]; in the data set on KB) was “Non-toxic” in each case.

With `O=c1oc2ccccc2n1CCCCCCN1CCN(CCCCCn2c(=O)oc3ccccc32)CC1`, the Activity result (in the data set with SK-OV-3; in data set [1]; in the data set on Vero; with KB) was “Non-toxic” each time. For the same molecule, the half-maximal inhibitory concentration (IC50) in the data set with BT-549 [5] was 22.5 µM; in the data set on SK-MEL [6], 23 µM; in data set [4] it was 1.4 µM.

With `O=c1sc2ccccc2n1CCCCCCN1CCN(CCn2c(=O)sc3ccccc32)CC1`, the Activity entry (with SK-OV-3; in data set [1]; with Vero; with KB) was “Non-toxic” each time. In addition, the IC50 turned out to be 25 µM with BT-549 [5], 25 µM in the data set on SK-MEL [6] and 2.95 µM in [4].
